hIAP inh – human IAP inhibitors, primary screen, biochemical, luminescence, uHTS. 330,000 compounds, 0.12% hits. AID 2544, 2010. purified IAP, CDP-Star luminescence, 30 min. inhibition, % at 10 µM. Intestinal-type alkaline phosphatase (Homo sapiens), P09923;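 active = inhibition reaching a set limit with compound at 10 µM in the primary screen, cut at about 35% in these data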;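 also: plate controls were DMSO wells with enzyme for no effect and no-enzyme buffer wells for full effect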
Target sequence (P09923 whole entry, looked up): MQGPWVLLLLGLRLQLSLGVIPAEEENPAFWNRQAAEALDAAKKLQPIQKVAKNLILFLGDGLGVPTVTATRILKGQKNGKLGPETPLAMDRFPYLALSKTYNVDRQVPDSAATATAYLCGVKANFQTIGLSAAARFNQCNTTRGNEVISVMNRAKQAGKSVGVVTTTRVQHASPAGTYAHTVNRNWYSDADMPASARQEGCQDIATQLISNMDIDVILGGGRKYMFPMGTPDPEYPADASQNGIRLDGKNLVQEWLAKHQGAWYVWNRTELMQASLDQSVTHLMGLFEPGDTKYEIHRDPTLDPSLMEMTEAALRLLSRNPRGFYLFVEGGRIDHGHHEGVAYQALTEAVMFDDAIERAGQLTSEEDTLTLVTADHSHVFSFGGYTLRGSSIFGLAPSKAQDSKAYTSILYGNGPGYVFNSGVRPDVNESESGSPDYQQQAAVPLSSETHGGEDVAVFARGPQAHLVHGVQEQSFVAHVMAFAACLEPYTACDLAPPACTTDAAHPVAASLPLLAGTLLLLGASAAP
bIAP activator – bovine intestinal alkaline phosphatase activators, primary screen, biochemical, bovine IAP, CDP-star luminescence; activation factor at 20 µM; AID 1016, 2008; purified bovine IAP, 30 min; stronger effect = higher value; fold of DMSO-control signal, blank-subtracted; 200,000 compounds, 0.17% hits; alkaline phosphatase, intestinal [Bos taurus];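 active = activation factor of 2 or more at 20 µM, a signal rise over negative controls twice the positive control's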
mIAP activ – activators of mouse IAP, primary screen, biochemical, luminescence, uHTS. intestinal alkaline phosphatase [Mus musculus]. muIAP, CDP-Star luminescence, 30 min; stronger effect = higher value; 1 = vehicle-only enzyme signal, 0 = enzyme-free wells. activation factor at 10 µM. 330,000 compounds, 0.24% hits. AID 2805, 2010;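 active = activation factor of at least 2 at 20 µM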
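System: Mouse IAP enzyme | Also added: CDP-Star substrate | Dosing: Compounds dispensed in DMSO | Schedule: 30 min enzyme-substrate-compound incubation at room temperature | Technique: Chemiluminescence readout | Control set: DMSO-only wells and no-enzyme negative control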
hIAP activ – human IAP activators, primary screen, biochemical, luminescence, uHTS; Intestinal-type alkaline phosphatase (Homo sapiens), P09923; purified human IAP, CDP-Star luminescence, 30 min; stronger effect = higher value; 1 = vehicle-only enzyme, 0 = enzyme-free background; AID 2524, 2010; activation factor at 10 µM; 330,000 compounds, 0.16% hits;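 active = activation factor of the enzyme at least 2-fold when tested at 20 µM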
bIAP inhibitor – bovine intestinal alkaline phosphatase inhibitors, primary screen, selectivity assay for TNAP inhibitor project, biochemical, bovine IAP, CDP-star luminescence; alkaline phosphatase, intestinal [Bos taurus]; purified bovine IAP, 30 min; inhibition, % at 20 µM; 190,000 tested, under 10 active; AID 1019, 2008;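 active = over 50% inhibition of intestinal alkaline phosphatase at 20 µM in the single-dose screen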
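Assay system: bovine IAP enzyme; medium: DEA buffer 100 mM, pH 9.8, with MgCl2 1.0 mM, ZnCl2 0.02 mM; doses: 20 µM single dose; incubation: enzyme reaction for 30 min at room temperature; detection: CDP-star luminescence signal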
mIAP block – inhibitors of mouse IAP, primary screen, biochemical, luminescence, uHTS. intestinal alkaline phosphatase [Mus musculus]. purified mouse IAP, CDP-Star luminescence, 30 min. inhibition, % at 10 µM. 330,000 compounds, 0.2% hits;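 active = inhibition of at least 40% at 10 µM in the primary screen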;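 also: plate controls were DMSO with enzyme for no effect and no enzyme wells for full effect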
mIAP inh conf – inhibitors of mouse IAP, confirmation, biochemical, luminescence, single concentration. purified mouse IAP, CDP-Star luminescence, 30 min. 11,000 compounds, 4.7% hits. shares compounds with mIAP block. AID 434971, 2010. inhibition, % at 10 µM;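 active = inhibition of at least 40% at 10 µM in either of the two replicates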;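 also: plate controls were DMSO wells with enzyme for no effect and buffer wells lacking enzyme for full effect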
An asterisk follows results filed as active; i = inactive; . = no result given. A selection: hits, their analogues and other compounds. The true share with any hit is near 0.77%.

SMILES | hIAP inh | bIAP activator | mIAP activ | hIAP activ | bIAP inhibitor | mIAP block | mIAP inh conf
O=c1c(-c2c(O)cc(O)c3c(=O)cc(-c4ccc(O)cc4)oc23)c(-c2ccc(O)cc2)oc2cc(O)cc(O)c12 | 9 | . | 0.41 | 0.91 | . | 59* | 65*
C=CCn1c(-c2ccc(OC)cc2)nc2ccccc21 | 1 | 0.9 | 0.93 | 0.99 | 13 | 7 | .
Oc1ccc(/C=N/Nc2cc(N3CCCC3)nc(N3CCCC3)n2)cc1O | 0 | 1 | 0.32 | 1 | -3 | 68* | 76*
O=C(CNc1cccc2ccccc12)N/N=C/C=C/c1ccco1 | 10 | 0.9 | 0.39 | 0.9 | 14 | 61* | 59*
Cc1cc(C)cc(NC(=O)Cn2c(-c3ccccc3Cl)nc3ccccc32)c1 | -10 | 1.1 | 2.8* | 1.1 | -13 | -179 | -148
O=C(Nc1ccc(Br)cc1)NC1CCCCCCC1 | -6 | . | 5* | 1.1 | . | -399 | -174
C#CCOCCOCCOCCNc1nc(N2CCN(C(=O)CCCCCCCCCCNC(=O)Cn3cc(CCCCCN)nn3)CC2)nc(N2CCN(C(=O)CCCCCCCCCCNC(=O)[C@H]([C@@H](C)CC)n3cc(CCCCN=C(N)N)nn3)CC2)n1 | -19 | . | 9.7* | 1.2 | . | i | i
Cc1ccc(NC(=O)C(Cc2ccccc2)n2cccc2)cc1 (centres undefined) | -14 | . | 1.3 | 1.1 | . | -28 | .
CCCCC(=O)NC(=S)NNC(=O)CCc1ccccc1 | -59 | . | 0.87 | 1.6 | . | 13 | .
COc1cc(OC)cc(C(=O)NC2CCN(Cc3nnnn3Cc3ccc(F)cc3)CC2)c1 | -10 | 1 | 1 | 1.1 | 5 | 0 | .
Cc1cc(C)n(CCCN2CCC(C(=O)Nc3cccc(-c4cccc(F)c4)c3)CC2)n1 | 0 | . | 3.5* | 1 | . | -250 | -202
COc1ccc(S(=O)(=O)N(C)C[C@H]2Oc3ccc(NC(=O)C4CCCCC4)cc3C(=O)N([C@H](C)CO)C[C@@H]2C)cc1 | 0 | . | 1.4 | 1 | . | -37 | .
CN(C(=O)COC(=O)c1ccc2c(c1)OCO2)c1c(N)n(Cc2ccccc2)c(=O)[nH]c1=O | -16 | . | 1.1 | 1.2 | . | -9 | .
CC(C)(C)N(NC(=O)Nc1ccc(Cl)c(Cl)c1)C(=O)c1ccccc1 | -83 | 1 | 6.8* | 1.8 | -2 | i | -295
CNC(=O)CSc1nc2nn(-c3ccccc3)c(=O)c-2c2n1CCCCC2 | -1 | 1 | 1 | 1 | 5 | -5 | .
COc1ccc(-n2cc(CNCCc3nc(C)cc(C)n3)c(-c3ccccc3Cl)n2)cc1 | 4 | 1.2 | 1.1 | 0.96 | -20 | -5 | .
COc1ccc(S(=O)(=O)N(C)C[C@H]2Oc3ccc(NC(=O)NC4CCCCC4)cc3C(=O)N([C@H](C)CO)C[C@@H]2C)cc1 | 6 | . | 4.7* | 0.94 | . | -373 | -174
CCOC(=O)Cc1nc2nc(C)cc(C)n2n1 | -4 | 1.1 | 0.94 | 1 | -8 | 6 | .
O=C1CSC(=S)N1/N=C/c1ccc(O)c(O)c1O | -5 | . | 0.084 | 1.1 | . | 92* | 88*
COc1ccc(NC(=O)CN(C)C(=O)Cc2ccc(-c3ccccc3)cc2)cc1 | -8 | . | 1.1 | 1.1 | . | -10 | .
CC(N=Cc1cccc(O)c1O)c1ccccc1 (centres undefined) | 20 | 0.8 | 0.4 | 0.8 | 17 | 60* | 67*
O=c1c(O)c(-c2cc(O)c(O)c(O)c2)oc2cc(O)cc(O)c12 | -20 | . | 0.25 | 1.2 | . | 75* | 75*
C#CCOCCOCCOCCNc1nc(N2CCN(C(=O)[C@H]([C@@H](C)CC)n3cc(CCCN=C(N)N)nn3)CC2)nc(N2CCN(C(=O)[C@H]([C@@H](C)CC)n3cc(CCCN=C(N)N)nn3)CC2)n1 | 25 | 0.7 | 1.1 | 0.75 | 32 | -8 | .
C#CCOCCOCCOCCNc1nc(N2CCN(C(=O)CCCCCCCCCCNC(=O)Cn3cc(CCCCCN)nn3)CC2)nc(N2CCN(C(=O)CCCCCCCCCCNC(=O)[C@@H](CCC(=O)O)n3cc(CCCCCN)nn3)CC2)n1 | 3 | . | 1.4 | 0.97 | . | -42 | .
CN(C)/C=C\C(=C/C(=O)C(F)(F)F)Nc1ccccc1Oc1ccccc1 | 7 | 1 | 0.86 | 0.93 | -4 | 14 | .
SMILES | hIAP inh | bIAP activator | mIAP activ | hIAP activ | bIAP inhibitor | mIAP block | mIAP inh conf
Cc1cccc(C)c1NC(=O)NC1CC2CCC(C1)N2Cc1cccs1 (centres undefined) | -1 | 1.1 | 1.1 | 1 | -12 | -6 | .
COc1ccc(CCNC(=O)CCCCC(=O)NCCc2ccc(OC)cc2)cc1 | 2 | . | 0.9 | 0.98 | . | 10 | .
Cc1cc(C)c(NC(=O)CNC(=O)c2ccc3c(=O)n4c(nc3c2)CCC4)c(C)c1 | 13 | . | 1.1 | 0.87 | . | -7 | .
O=C(O)c1cc(-c2ccco2)[nH]n1 | -5 | 1 | 0.31 | 1.1 | -3 | 69* | 68*
CC1SC(c2ccc(F)cc2)NC1=O (centres undefined) | 5 | 1 | 0.93 | 0.95 | 0 | 7 | .
Cc1ccc2[nH]c(=O)c(C(c3nnnn3C3CCCC3)N3CCCc4ccccc43)cc2c1 (centres undefined) | 12 | 1 | 0.43 | 0.88 | 4 | 57* | 60*
Cc1ccc(C)c(CN2CCC(CNC(=O)Nc3ccc(F)c(Cl)c3)CC2)c1 | -54 | . | 3.4* | 1.5 | . | -235 | -98
COC(=O)[C@]1(C)N[C@H](CN(C)C(=O)c2ccc(F)cc2)[C@@H]2C(=O)N(Cc3ccccc3)C(=O)[C@@H]21 | 10 | . | 0.97 | 0.9 | . | 3 | .
C[C@@H]1CN([C@H](C)CO)C(=O)c2cc(NC(=O)Nc3cccc4ccccc34)ccc2O[C@H]1CN(C)Cc1ccc(C(F)(F)F)cc1 | -10 | . | 3.3* | 1.1 | . | -231 | -120
CCCC1=NN2C(=N)/C(=C\c3cc(C)n(Cc4ccccc4)c3C)C(=O)N=C2S1 | 1 | . | 1 | 0.99 | . | 0 | .
CCCCCCn1ccc(=N)cc1 | -15 | 0.9 | 1 | 1.1 | 11 | -1 | .
C#CCOCCOCCOCCNc1nc(N2CCN(C(=O)CCCCCCCCCCNC(=O)Cn3cc(C[C@@H](C)O)nn3)CC2)nc(N2CCN(C(=O)CCCCCCCCCCNC(=O)[C@@H]([C@H](C)CC)n3cc(CCCCCN)nn3)CC2)n1 | -8 | . | 6.1* | 1.1 | . | i | -459
Cc1ccc(Cl)c2c1=NC(=O)C=2c1[nH]c(=S)[nH]c1O | 24 | 0.1 | 0.54 | 0.76 | . | 46* | 52*
CC(=O)N1CCC(=NNc2ncc(C(F)(F)F)cc2Cl)CC1 | 7 | 1.1 | 1 | 0.93 | -8 | -2 | .
S=C(Nc1ccc(Cl)cc1)NC1CCCCC1 | 9 | . | 1.8 | 0.91 | . | -81 | .
